Bioassay records as filed in PubChem BioAssay.
The list is not random: actives were taken first. Their share in the collection is about 4.9%.
HSF1 inh = HSF1 inhibition. hit rate 0.77% among 300,000. NIH3T3-HGL HSE-luciferase, MG132-induced, luminescence 8 h; hits give low values. activity change, negative = inhibition, % at 7.5 µM (by protocol);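 active = more than half of replicate wells show activity change below -50%, luminescence cut by over half; inconclusive = some wells, but at most half, below -50%; inactive = no replicate well below -50%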;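 also: luciferase reports HSF-1 transcriptional activity via heat shock element; 0% = median of DMSO wells and -100% = zero luminescence signal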
CHT inh = inhibits the human high affinity choline transporter. Q9GZV3. CHT-expressing cells, membrane potential dye, choline response; hits give low values. B-score at 10 µM. hit rate 0.86% among 310,000;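 active = B-score over 3 SD under the library average, and starting fluorescence ratio not unusually high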;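 also: choline stimulus applied at its EC90 after an EC20 pre-addition; B-score computed on integrated fluorescence ratio after choline addition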
CHT PAM = allosterically activates the human high affinity choline transporter. Q9GZV3. CHT-expressing cells, membrane potential dye, choline EC20; hits give high values; LV-AA mutant CHT in HEK293 cells. B-score at 10 µM. hit rate 0.49% among 310,000. AID 488977;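 active = initial fluorescence not abnormally high and integrated response B-score, plate-corrected, over 3 SD above library mean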
Hep lipid drop = modulators of hepatic lipid droplet formation. AML12 mouse hepatocytes, oleate lipid droplets, BODIPY imaging. inhibition, % at 6.5 µM. hit rate 0.4% among 240,000. AID 1656;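 active = lipid droplet intensity inhibited by at least 50%, with more than 500 cells counted; inconclusive = wells with under 300 cells, treated as cytotoxic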
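Material – mouse AML12 hepatocyte cell line, fixed after treatment · Compound dosing – one dose, 6.5 µM compound · Times – compound with oleate, overnight · Measured by – Image-based BODIPY and DAPI two-channel analysis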
HSF-1 act = increases HSF-1 driven luciferase reporter signal | activation, % at 9 µM | hit rate 1.7% among 300,000 | NIH3T3-HGL HSF-1 luciferase reporter, MG132, 8 h; 100% = twice DMSO control signal;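 active = mean replicate activation of at least 50% with a set share of replicates each reaching 50%; inconclusive = only one of those two conditions met; inactive = mean below 50% and too few replicates reaching it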;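 also: 0% = median of the neutral control wells and 100% = twice that signal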
PHOSPHO1 block = blocks human PHOSPHO1 phosphatase activity. inhibition, % at 13.3 µM. Q8TCT1. recombinant PHOSPHO1, absorbance phosphatase assay. hit rate 1.1% among 290,000. AID 1565; in the data active = inhibition above about 60%
Target sequence (Q8TCT1 whole entry, looked up): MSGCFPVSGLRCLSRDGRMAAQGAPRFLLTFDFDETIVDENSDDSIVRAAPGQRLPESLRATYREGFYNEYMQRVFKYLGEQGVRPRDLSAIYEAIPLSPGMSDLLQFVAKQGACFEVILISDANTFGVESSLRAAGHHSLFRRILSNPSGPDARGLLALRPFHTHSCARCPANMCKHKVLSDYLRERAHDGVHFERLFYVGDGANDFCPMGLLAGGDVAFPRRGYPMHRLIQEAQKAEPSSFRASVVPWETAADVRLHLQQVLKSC
Starred values were filed as active, the others as inactive; i = inactive; ? = inconclusive; / = no result given.

SMILES	HSF1 inh	CHT inh	CHT PAM	Hep lipid drop	HSF-1 act	PHOSPHO1 block
Cc1cc(NC(=O)CSc2nnc(-c3cccnc3)n2N)no1	-2.4	i	i	-3.0	-5.4	73.6*
CSc1nc(N)c(NC(=O)c2ccc(Br)o2)c(=O)[nH]1	-2.6	i	i	13.3	-15.4	66.3*
O=C1CSC(c2ccc(F)c(F)c2)N1c1ccccc1F (stereo not given)	0.0	i	i	-7.5	-3.4	23.9
O=C(O)c1ccc(N2C(=O)CC(N3CCN(c4cccc(C(F)(F)F)c4)CC3)C2=O)cc1 (stereo not given)	-56.0*	i	i	-8.7	-64.6	40.1
COc1ccc(C(c2c(C)[nH]n(-c3ccccc3)c2=O)c2c(C)[nH]n(-c3ccccc3)c2=O)cc1OC	25.5	i	i	-5.0	70.5*	-11.7
[O-]C1=N/[N+](=C/c2ccc(Cl)cc2)CC1	-3.5	i	i	5.3	-4.4	25.7
Cc1ccc(C(=O)/C=C/c2ccc3c(c2)OCO3)o1	40.9	i	i	13.2	59.5*	-0.3
CCN(CC)C(=O)CSc1nnc(-c2ccccc2)n1-c1ccccc1	-16.8	i	i	/	-32.6	81.6*
O=S(=O)(/N=C(/c1ccccc1Cl)N1CCOCC1)c1ccccc1	-58.0*	i	i	/	-68.2	-12.6
CCCCCn1c(SCc2cccc(C)c2)nc2c1c(=O)[nH]c(=O)n2C	26.8	i	i	2.2	60.2*	-5.1
COC(=O)c1ccc(NC(=O)C2CCN(C(=O)c3cc(OC)c(OC)c(OC)c3)CC2)cc1	1.3	i	i	-15.9	9.1	106.5*
C#CCOc1c(Br)cc(/C=N\NC(=O)CN2CCOCC2)cc1OCC	-6.7	i	i	-1.1	2.0	23.3
O=C(Nc1ccccc1-c1ccccc1)c1cc(C(F)(F)F)cc(C(F)(F)F)c1	6.4	i	i	-4.8	12.1	6.0
O=C(CN1C(=O)/C(=C\c2cccc(Cl)c2)Sc2ccccc21)NCCCN1CCOCC1	49.8	i	i	3.9	90.4*	29.3
COc1ccccc1Nc1nnc(SCC(=O)c2cc(C)n(CC3CCCO3)c2C)s1 (stereo not given)	8.5	i	i	/	-4.0	93.4*
COc1ccc(NC(=O)C(=O)NCC2CCCN2S(=O)(=O)c2cc(C)ccc2C)cc1 (stereo not given)	3.3	i	i	/	-9.4	/
O=C(N/N=C/c1cccnc1)c1ccccc1OCc1ccc(Cl)cc1	21.4	i	i	-22.6	21.2	12.5
CC1CN(c2oc(-c3ccccc3Cl)nc2C#N)CC(C)O1 (stereo not given)	-1.6	i	i	/	-7.3	-6.1
C=CCSc1nc2c(c(=O)[nH]c(=O)n2C)n1Cc1ccc(C)cc1	5.0	i	i	31.3	8.9	21.8
CCC1(c2ccccc2)NC(=O)N(CC(=O)Nc2ccc(S(=O)(=O)NC3=NCCCCC3)cc2)C1=O (stereo not given)	-0.8	i	i	/	1.6	/
CC1CCCN(C(=O)CCNC(=O)c2ccccc2Cl)C1 (stereo not given)	-3.3	i	i	0.8	-4.7	22.6
COc1ccc(C(=O)N/N=C(\c2ccccc2)c2ccccn2)cc1	38.0	i	i	-4.4	99.6*	15.0
NC(=O)C[n+]1cccc(C(=O)Nc2ccccc2)c1	3.2	i	i	-1.4	-9.3	-16.4
CCN1CCN(c2nc3c(c(=O)n(C)c(=O)n3C)n2CCSc2ncccn2)CC1	-5.7	-7.48*	i	-1.6	-8.4	15.6
C=CCn1c(SCc2cc(=O)n3ccsc3n2)nc2ccccc2c1=O	0.3	i	i	-1.6	8.9	26.7
SMILES	HSF1 inh	CHT inh	CHT PAM	Hep lipid drop	HSF-1 act	PHOSPHO1 block
CC(C)C1(CCNC(=O)c2cccs2)CCOC(C)(C)C1 (stereo not given)	-2.4	i	i	-12.4	-18.7	32.2
CCOC(=O)c1c(NC(=O)c2cccs2)sc(CC)c1-c1cccs1	5.0	i	i	9.4	-3.6	-5.3
COc1ccc2cc3cc(C(=O)NCCCN4CCC(C)CC4)oc3nc2c1	-0.1	i	i	7.4	13.1	26.1
CCOc1ccc(N(CC(=O)Nc2ccccc2)S(C)(=O)=O)cc1	6.4	i	i	/	4.4	79.6*
COc1ccc(NC(=O)CCCn2c(=O)oc3ccccc32)cc1Cl	38.3	i	i	19.4	62.3*	-6.6
COc1cccc(-c2csc(N3CCN(C(=S)Nc4cccc(Cl)c4)CC3)n2)c1	5.8	i	i	/	0.2	19.4
CC1CCCCN1C(=O)COc1ccccc1F (stereo not given)	19.2	i	i	-24.3	56.2*	6.4
NNC(=O)c1csc(COc2cc(Cl)cc(Cl)c2)n1	3.1	i	i	-1.2	-2.5	3.4
CCOC(=O)C1CCCN(Cc2cccs2)C1 (stereo not given)	-2.3	i	i	20.4	-3.9	73.4*
CN1C2CCC1/C(=C\c1ccccc1F)C(=O)/C2=C/c1ccccc1F	75.0	i	i	-10.3	106.0*	-7.9
CCOC(=O)c1c(-c2ccncc2)csc1N	-5.0	i	i	-0.7	6.8	-20.9
CC(C)CN1CCN(Cc2cnc(N3CCOCC3)s2)CC1CCO (stereo not given)	-2.5	i	i	-2.3	-5.5	36.8
CCNc1cc2n(c(=O)n1)CCc1cc(OC)c(OC)cc1-2	1.0	i	i	/	5.7	6.8
Cc1cc(C(=O)NC(C)C2CCCO2)no1 (stereo not given)	-6.1	i	i	10.1	-1.4	60.0*
CC(=O)Nc1ccc(NC(=O)c2c(C)nn(Cc3ccccc3)c2Cl)cc1	-1.8	i	i	-22.8	26.2	39.2
CC1CCc2c(sc(NC(=S)NC(=O)c3ccccc3)c2C#N)C1 (stereo not given)	32.5	i	i	-2.8	58.7*	-4.9
CCOc1ccc(N2C(=O)/C(=C\c3ccc(O)c(OC)c3)S(=O)(=O)C2c2cccc([N+](=O)[O-])c2)cc1 (stereo not given)	50.1	i	i	1.6	112.2*	0.6
CCCCCCC(=O)c1c(C)[nH]c(C(=O)OCC)c1C	29.5	i	i	-9.2	53.2*	6.3
Cn1c(=O)n(C)c2cc([N+](=O)[O-])c(N3CCN(S(C)(=O)=O)CC3)cc21	-3.8	i	i	2.3	5.6	-6.7
C[n+]1ccccc1/C=C/c1c(F)cccc1F	-1.7	i	i	/	11.6	-38.5
COc1ccc(CCN=C(N)C(C)c2ccccc2)cc1OC (stereo not given)	-5.1	i	i	-1.0	-3.7	24.8
Cc1nc2c(=O)n(C)c(=O)n(C)c2nc1Cl	240.7	i	i	-25.6	284.1*	-4.4
O=C(CCC1CCCC1)N=C1SC2CS(=O)(=O)CC2N1c1ccccc1F (stereo not given)	19.4	i	i	0.7	64.3*	12.7
CCC(=O)NC(=S)Nc1ccc(NC(=O)COc2ccc(Cl)c(C)c2)cc1	45.2	i	i	37.1	79.2*	-6.6
